Target: GABA-A receptor; anion channel (Rattus norvegicus) (UniProt O09028+P15431+P18506+P18508+P19969+P20236+P23574+P23576+P28471+P28473+P30191+P62813+P63079+P63138+Q91ZM7+Q9ES14)
Experiment: Displacement of [3H]EBOB from GABA-A receptors of rat cerebellum
Assay type: tissue-based
In short: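 Rat cerebellar synaptosomal membranes: homogenized in 0.32 M sucrose, differentially centrifuged, water-lysed, Tris HCl (pH 7.4) washed, frozen; thawed membranes spun in 50 mM Tris HCl with 0.2 M NaCl. Incubated 2 h at 25 °C with 1 nM [3H]EBOB; nonspecific binding with 50 µM picrotoxin. Duplicates filtered on GF/B. Specific binding ratio with/without steroid fitted by nonlinear regression; mean ± SEM.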

| Compound | Ks [nM] |
| --- | --- |
| C#C[C@H](OC)[C@H]1CC[C@H]2[C@@H]3CC[C@H]4C[C@H](O)CC[C@]4(C)[C@H]3CC[C@]12C | 924 |
| COc1ccc(C#C[C@H](O)[C@H]2CC[C@H]3[C@@H]4CC[C@H]5C[C@H](O)CC[C@]5(C)[C@H]4CC[C@]23C)cc1 | 1640 |
| C#C[C@@H](OC)[C@H]1CC[C@H]2[C@@H]3CC[C@H]4C[C@H](O)CC[C@]4(C)[C@H]3CC[C@]12C | 802 |
| Cc1ccc(C#C[C@H]2CC[C@H]3[C@@H]4CC[C@H]5C[C@H](O)CC[C@]5(C)[C@H]4CC[C@]23C)cc1 | 4100 |
| C#C[C@@H](O)[C@H]1CC[C@H]2[C@@H]3CC[C@H]4C[C@H](O)CC[C@]4(C)[C@H]3CC[C@]12C | 145 |
| CC(=O)[C@H]1CC[C@H]2[C@@H]3CC[C@H]4C[C@H](O)CC[C@]4(C)[C@H]3CC[C@]12C | 198 |
| C[C@]12CC[C@@H](O)C[C@@H]1CC[C@@H]1[C@@H]2CC[C@]2(C)[C@@H](C#CBr)CC[C@@H]12 | 350 |
| COc1ccc(C#C[C@@H](O)[C@H]2CC[C@H]3[C@@H]4CC[C@H]5C[C@H](O)CC[C@]5(C)[C@H]4CC[C@]23C)cc1 | 870 |
| C#C[C@H](O)[C@H]1CC[C@H]2[C@@H]3CC[C@H]4C[C@H](O)CC[C@]4(C)[C@H]3CC[C@]12C | 494 |
| CC(O)C#C[C@H]1CC[C@H]2[C@@H]3CC[C@H]4C[C@H](O)CC[C@]4(C)[C@H]3CC[C@]12C (stereo partly drawn) | 946 |
| C=C=C[C@H](O)[C@H]1CC[C@H]2[C@@H]3CC[C@H]4C[C@H](O)CC[C@]4(C)[C@H]3CC[C@]12C | 810 |
| C#CC(=O)[C@H]1CC[C@H]2[C@@H]3CC[C@H]4C[C@H](O)CC[C@]4(C)[C@H]3CC[C@]12C | 844 |
| C=C=C[C@@H](O)[C@H]1CC[C@H]2[C@@H]3CC[C@H]4C[C@H](O)CC[C@]4(C)[C@H]3CC[C@]12C | 2.8 |
